These results are taken from PMC4535313 (Bioorganic & medicinal chemistry letters, 2014).

In one series the target is PLD2 (Homo sapiens, UniProt O14939). As to conditions: recently reported inhibitors, Fig. 1; cited from earlier work.
A short description of series [1]: Metabolic stability in rat microsomes. The class given is in vitro ADME.
The target of a further series is T1, PLD1 (Homo sapiens, UniProt Q13393).
T1 sequence (Q13393 1-1074): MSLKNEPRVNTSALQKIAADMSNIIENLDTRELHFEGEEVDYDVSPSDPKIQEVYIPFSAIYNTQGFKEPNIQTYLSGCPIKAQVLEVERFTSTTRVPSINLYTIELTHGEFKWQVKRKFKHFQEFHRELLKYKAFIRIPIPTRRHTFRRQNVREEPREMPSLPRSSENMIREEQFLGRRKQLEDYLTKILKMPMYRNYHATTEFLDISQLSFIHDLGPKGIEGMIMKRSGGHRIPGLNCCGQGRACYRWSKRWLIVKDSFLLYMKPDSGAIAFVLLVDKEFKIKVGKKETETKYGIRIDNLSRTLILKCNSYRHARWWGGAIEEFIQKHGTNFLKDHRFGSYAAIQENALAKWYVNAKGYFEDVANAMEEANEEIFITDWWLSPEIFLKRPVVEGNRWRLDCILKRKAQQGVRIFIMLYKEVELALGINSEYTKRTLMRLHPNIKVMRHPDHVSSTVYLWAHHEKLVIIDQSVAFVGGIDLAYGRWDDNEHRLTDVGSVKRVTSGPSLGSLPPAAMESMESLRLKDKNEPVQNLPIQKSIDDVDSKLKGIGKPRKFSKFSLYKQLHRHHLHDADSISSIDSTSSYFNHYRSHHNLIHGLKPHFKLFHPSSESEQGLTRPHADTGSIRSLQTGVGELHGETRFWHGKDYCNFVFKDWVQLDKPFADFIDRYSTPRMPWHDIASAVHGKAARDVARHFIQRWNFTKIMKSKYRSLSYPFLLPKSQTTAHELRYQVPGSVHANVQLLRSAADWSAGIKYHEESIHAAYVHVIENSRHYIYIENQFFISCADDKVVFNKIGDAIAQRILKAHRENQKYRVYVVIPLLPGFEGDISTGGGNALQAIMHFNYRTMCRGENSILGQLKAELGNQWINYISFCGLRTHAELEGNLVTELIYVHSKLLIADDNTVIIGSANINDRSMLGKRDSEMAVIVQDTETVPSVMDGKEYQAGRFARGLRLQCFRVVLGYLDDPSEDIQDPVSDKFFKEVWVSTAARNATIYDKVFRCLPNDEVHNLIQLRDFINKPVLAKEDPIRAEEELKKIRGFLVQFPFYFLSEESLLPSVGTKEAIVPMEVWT
In words: Cellular PLD1 assay with Calu-1 cells. It counts as cell-based. An outline of the steps: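 Calu-1 cells used for cell-based PLD1 inhibition readout. Each IC50 determined in triplicate.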

PLD2, sequence (O14939 whole entry, species assumed): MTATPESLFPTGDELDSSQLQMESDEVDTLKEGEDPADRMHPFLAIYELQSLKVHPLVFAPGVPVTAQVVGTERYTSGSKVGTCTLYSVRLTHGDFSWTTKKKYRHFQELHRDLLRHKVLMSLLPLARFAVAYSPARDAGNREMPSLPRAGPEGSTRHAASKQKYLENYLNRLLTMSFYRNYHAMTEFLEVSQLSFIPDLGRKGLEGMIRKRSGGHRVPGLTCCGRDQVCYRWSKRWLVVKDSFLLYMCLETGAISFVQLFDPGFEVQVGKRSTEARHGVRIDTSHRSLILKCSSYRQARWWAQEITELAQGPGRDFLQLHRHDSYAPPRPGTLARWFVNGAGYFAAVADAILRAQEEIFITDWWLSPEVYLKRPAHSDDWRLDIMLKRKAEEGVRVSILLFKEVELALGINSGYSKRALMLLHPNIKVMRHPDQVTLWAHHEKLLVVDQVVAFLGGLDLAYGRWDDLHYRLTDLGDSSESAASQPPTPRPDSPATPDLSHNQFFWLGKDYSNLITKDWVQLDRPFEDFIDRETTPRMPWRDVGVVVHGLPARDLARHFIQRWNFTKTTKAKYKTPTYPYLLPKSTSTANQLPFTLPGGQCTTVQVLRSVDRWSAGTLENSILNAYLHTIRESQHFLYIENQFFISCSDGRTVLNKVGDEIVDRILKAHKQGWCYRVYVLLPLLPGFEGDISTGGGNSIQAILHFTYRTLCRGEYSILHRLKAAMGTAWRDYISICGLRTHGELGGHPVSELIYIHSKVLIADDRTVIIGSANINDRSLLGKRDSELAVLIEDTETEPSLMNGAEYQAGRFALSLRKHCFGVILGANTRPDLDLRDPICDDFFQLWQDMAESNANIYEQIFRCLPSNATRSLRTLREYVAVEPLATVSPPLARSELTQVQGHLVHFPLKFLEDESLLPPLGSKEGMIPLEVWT

As for `O=C(NCCN1CCC2(CC1)C(=O)NCN2c1cccc(F)c1)c1ccc(F)c(F)c1` [compound 4], the “fold PLD2 selective” value on PLD2 was 53 fold.

In series [1], `CC1CC(n2c(=O)[nH]c3ccccc32)CCN1CCNC(=O)c1ccc(F)cc1` (stereo not drawn) [compound 9] came in with a Clhep of 4.2 L/h/kg.

Usually IC50 stands for the concentration that inhibits the measured activity by half. The compound `CC(CNC(=O)c1ccc(F)c(F)c1)N1CCC2(CC1)C(=O)NCN2c1ccccc1` (stereo not drawn) [8f] yielded an IC50 at PLD1 of approximately 1 µM.
